Most compounds without a hit are left out; they make up all but 2.3% or so of the library.
TRPC4 act = opens the mouse TRPC4 cation channel; Q9QUQ5; HEK293 TRPC4beta/mu-opioid, Fluo4 calcium fluorescence; active compounds read high; B-score at 10 µM; 0.49% of 310,000 active; AID 2237;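 active = B-score above 5 SD of library B-scores, and initial fluorescence ratio not above library mean plus 5 SD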;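 also: positive B-score marks a calcium rise read as TRPC4 activation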
Target sequence (Q9QUQ5 whole entry, looked up): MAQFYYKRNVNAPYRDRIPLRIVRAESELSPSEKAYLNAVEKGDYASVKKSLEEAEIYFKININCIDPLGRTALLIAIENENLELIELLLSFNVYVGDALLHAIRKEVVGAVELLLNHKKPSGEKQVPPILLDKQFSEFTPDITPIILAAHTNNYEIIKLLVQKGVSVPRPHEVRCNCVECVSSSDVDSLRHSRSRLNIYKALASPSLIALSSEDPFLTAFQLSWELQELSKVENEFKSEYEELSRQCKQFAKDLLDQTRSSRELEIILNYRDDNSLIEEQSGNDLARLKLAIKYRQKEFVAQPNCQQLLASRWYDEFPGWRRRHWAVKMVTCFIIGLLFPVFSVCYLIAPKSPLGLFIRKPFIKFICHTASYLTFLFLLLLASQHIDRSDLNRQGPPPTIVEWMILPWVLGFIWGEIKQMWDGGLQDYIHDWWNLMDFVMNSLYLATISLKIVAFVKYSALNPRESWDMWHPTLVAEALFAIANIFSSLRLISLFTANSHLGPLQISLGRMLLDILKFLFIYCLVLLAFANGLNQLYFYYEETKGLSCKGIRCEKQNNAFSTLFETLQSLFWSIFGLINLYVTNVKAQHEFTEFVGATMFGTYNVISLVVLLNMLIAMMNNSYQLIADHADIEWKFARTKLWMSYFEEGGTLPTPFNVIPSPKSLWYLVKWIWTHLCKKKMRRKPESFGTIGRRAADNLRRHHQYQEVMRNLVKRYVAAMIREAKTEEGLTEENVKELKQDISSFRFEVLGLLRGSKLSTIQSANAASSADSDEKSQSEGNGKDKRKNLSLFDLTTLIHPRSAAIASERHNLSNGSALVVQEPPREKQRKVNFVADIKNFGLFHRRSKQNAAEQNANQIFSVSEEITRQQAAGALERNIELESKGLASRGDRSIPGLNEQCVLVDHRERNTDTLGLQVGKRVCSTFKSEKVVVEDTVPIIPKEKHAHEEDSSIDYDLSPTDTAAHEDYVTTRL
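Technique: kinetic Fluo4 calcium fluorescence; Test system: TRPC4beta and mu-opioid receptor HEK293 stable cells; Measure: B-scored integrated calcium fluorescence ratio; Benchmarks: low control buffer alone, high control maximal DAMGO; Schedule: 45 min room-temperature Fluo4 loading, 110 s read.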
TRPC4 inh = inhibitors of mouse TRPC4 channel | Q9QUQ5 | HEK293 TRPC4beta/mu-opioid, DAMGO-evoked Fluo4 calcium flux; active compounds read low | B-score at 10 µM | 0.39% of 300,000 active;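 active = B-score over 3 SD under the library average, no early fluorescence shift, positive overall ratio signal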
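Material: HEK293 cells with stable TRPC4beta plus mu-opioid receptor expression / Probe or stimulus: DAMGO in two steps, submaximal then maximal / Compound: single concentration per test compound / Technique: kinetic Fluo4 fluorescence imaging of calcium influx / Read-out: per-well B score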
TRPC6 inh = inhibitors of mouse TRPC6 channel; HEK293-TRPC6, membrane potential dye, ACh-evoked depolarization; active compounds read low; B-score at 10 µM; 1.1% of 310,000 active;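 active = B-score under library mean minus 3 SD, initial fluorescence not abnormally high, positive integrated signal ratio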;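 also: B-score derived from integrated fluorescence ratio over the kinetic read; more negative B-score means stronger inhibition of depolarization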
TRPC4 potent = allosterically enhances the mouse TRPC4 cation channel; Q9QUQ5; HEK293 TRPC4beta/mu-opioid, DAMGO EC20, Fluo-4 Ca2+ flux; active compounds read high; 0.42% of 310,000 active; B-score at 10 µM;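 active = B-score of calcium response area above 5 SD of library B-scores, with initial fluorescence ratio within 5 SD of library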;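 also: B-score of integrated fluorescence ratio over time as area under calcium response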
TRPC6 act = activates the mouse TRPC6 cation channel; Q61143; B-score at 10 µM; HEK293-TRPC6 membrane potential dye fluorescence; active compounds read high; AID 2550; 0.13% of 310,000 active;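 active = B-score of the integrated fluorescence ratio above library mean plus 3 SD, and starting fluorescence ratio within library mean plus 5 SD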;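 also: higher score means more depolarization so channel activation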
* marks the source's active call; other numbers are inactive results; i = inactive.

SMILES	TRPC4 act	TRPC4 inh	TRPC6 inh	TRPC4 potent	TRPC6 act
CC(C)(CO)NC(=O)c1ccc2c(c1)C(=O)c1ccccc1-2	i	i	i	11*	i
CC12CCC(=O)N1C(C(=O)NCc1ccccc1Cl)CS2 (stereo not drawn)	i	i	i	i	i
Cc1cccc(OCCCCc2c(C)n[nH]c2C)c1C	i	-8*	i	i	i
Cc1ccc(S(=O)(=O)Nc2ccc3c(c2)nc(CN2CCCC2)n3C)cc1	44*	i	i	i	i
COc1ccc(OC2CCN(S(=O)(=O)c3ccccc3)CC2)cc1	i	i	i	13*	i
CCOC(=O)c1ccccc1NC(=O)c1ccc(F)cc1	i	i	i	i	i
Cc1ccc(C)c(OCCCCn2ccnc2)c1	133*	i	i	i	i
CCn1c(-c2ccccc2)csc1=Nc1ccc(O)cc1	i	-5*	i	i	i
Cc1[nH]c2ccccc2c1C(=O)COC(=O)c1ccc2c(=O)n3c(nc2c1)CCC3	i	i	i	i	i
Cc1cc(N2CCCCC2)nc2ccccc12	i	-6*	i	i	i
CCn1c(COc2ccc3ccccc3c2C)nnc1SCC(=O)Nc1cccc(C(=O)O)c1	i	i	i	i	i
CN(C)/C=C1/C(=O)N(c2ccc([N+](=O)[O-])cc2)N=C1c1ccccc1	i	i	i	i	i
CN1CCN(C2=Nc3c(Cl)cc(Cl)c4cccc2c34)CC1	i	i	i	i	i
O=C1N=c2ccccc2=C1c1sc(=S)n(NC(=O)c2ccccc2)c1O	i	i	i	i	i
NC(N)=NCCCC(NC(=O)c1ccccc1)C(=O)Nc1ccc([N+](=O)[O-])cc1 (stereo not drawn)	123*	i	i	i	i
Cc1oc(S(=O)(=O)N2CCCCC2)cc1NC(=O)Nc1ccc(Cl)cc1	i	i	i	i	i
C=CCn1c(SCC(=O)N2CCN(c3ccccc3)CC2)nc2c([nH]c3ccccc32)c1=O	i	i	i	i	i
COc1ccc(NC2=Nc3cccc4cccc2c34)cc1OC	i	i	i	i	i
COc1ccccc1N1CCN(c2ncc(C(=O)N3CCN(c4cccc(Cl)c4)CC3)c3ccccc23)CC1	i	i	i	21*	i
CCCc1n(CC)c2ccccc2[n+]1CC(O)COC1CCCCC1 (stereo not drawn)	i	i	i	i	i
O=C(Cc1cccs1)N1CCN=C1SCc1ccc(Br)cc1	i	i	i	i	i
O=C(c1cc2c(s1)-c1ccccc1S(=O)(=O)C2)N1CCN(Cc2ccccc2)CC1	i	i	i	10*	i
C=CCN(C(=O)Cn1nnc2ccccc21)C(C(=O)NCCOC)c1ccc(OC)cc1OC (stereo not drawn)	i	i	i	i	i
Cc1cc(N2CCCN(C)CC2)nc2cc(Cl)ccc12	i	i	i	13*	i
CC1=NNC(=O)/C1=C\c1cn(-c2ccccc2)nc1-c1ccccc1	i	i	i	10*	i
SMILES	TRPC4 act	TRPC4 inh	TRPC6 inh	TRPC4 potent	TRPC6 act
COc1cccc(CC2(CO)CCCN(Cc3ccc(CN4CCCCC4)s3)C2)c1 (stereo not drawn)	i	i	i	i	i
CC(OC(=O)Cc1n[nH]c(=O)c2ccccc12)C(=O)Nc1cccc([N+](=O)[O-])c1 (stereo not drawn)	i	i	i	11*	i
O=C(/C=C/Nc1ccc(F)c(Cl)c1)c1ccccc1	i	i	i	i	i
CCn1c(NCc2ccccn2)nc2ccccc21	71*	i	i	i	i
O=C1CC2(CCN(S(=O)(=O)c3ccccc3F)CC2)Oc2ccccc21	i	i	i	30*	i
CCc1cc(=O)oc2cc(C)cc(OCC(=O)NC3CC3)c12	i	i	i	i	i
Nn1c(SCC(=O)Nc2ccc3c(c2)OCCO3)nnc(CCC(=O)O)c1=O	i	i	i	i	i
O=C(Cc1ccc(F)cc1)Nc1ccc(Cl)cn1	i	i	i	i	i
O=C(CSc1c(F)c(F)cc(F)c1F)Nc1ccc(C2SCCS2)cc1	i	i	i	i	i
O=C(NCC1CCCO1)C1c2ccccc2C(=O)N1C1CCCCCCC1 (stereo not drawn)	i	i	i	i	i
Cc1cccn2c(CNCCc3ccccn3)c(C(=O)N3CCOCC3)nc12	171*	i	i	i	i
CC1OC(O[C@H]2CC[C@]3(C)C4C=C[C@]56OC[C@@]7(CC[C@@H](C)[C@H](C)C75)[C@H](O)C[C@@]6(C)[C@]4(C)CC[C@H]3C2(C)C)C(OC2OC(CO)C(O)C(O)C2OC2OCC(O)C(O)C2O)C(O)C1O (stereo partly drawn)	356*	i	i	11*	13.1*
COC(=O)c1sc(NC(=S)NC(=O)c2ccccc2C)nc1C	49*	i	i	i	i
N#C/C(=C\c1ccccc1)C(=O)OCC(=O)N1CCCC1	i	i	i	i	i
Cc1cccc(OCCCCCn2ccnc2)c1C	69*	i	i	i	i
O=C(Nc1cccnc1)C(Cc1ccccc1)n1cccc1 (stereo not drawn)	i	i	i	i	i
COc1ccc(C(CNC(=O)c2oc3c(Cl)cccc3c2C)N2CCCC2)cc1 (stereo not drawn)	i	i	i	i	i
O=C(CCCN1C(=O)c2ccccc2C1=O)NCCc1ccc(OC(F)F)cc1	i	i	i	i	i
Cc1cc(SCC(=O)c2cccc([N+](=O)[O-])c2)nc(=O)[nH]1	i	i	i	41*	i
CN1CCN(c2ccc(NC(=O)c3ccc(-c4cccc([N+](=O)[O-])c4)o3)cc2)CC1	167*	i	i	i	i
CCCOc1ccc(C(=O)NNC(=S)NC(=O)c2ccccc2[N+](=O)[O-])cc1	i	i	i	i	i
Cc1cc(NCCN2CCCCC2)n2c(nc3ccccc32)c1C#N	i	i	-8.11*	i	i
CN1CCC(OC(=O)c2cc3cc(Br)ccc3oc2=O)CC1	i	i	i	i	i
CCCOc1ccc(CCCN=C(N)N)cc1Cl	53*	i	i	i	i
CCc1ccc2oc(-c3ccc(OC)cc3)cc(=Nc3cccc(C(=O)O)c3)c2c1	i	i	i	i	i
O=C(Nc1ccccc1Cl)NC1CCCCCCC1	i	i	i	i	i
